Compound activity: PubChem BioAssay, Johns Hopkins Ion Channel Center
Kir21 inh – inhibitors of mouse Kir2.1 inward-rectifier potassium channel. Inward rectifier potassium channel 2 (Mus musculus), P35561. HEK293-Kir2.1, FluxOR thallium flux fluorescence; active compounds read low. B-score at 10 µM. actives 0.85% (n = 310,000). AID 1672, 2009;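 active = fluorescence ratio B-score at or below minus 3 SD of library scores, with starting-brightness B-score within 2 SD, cut at about -4.2 in these data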;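 also: channel flux triggered by added potassium and thallium sulfate stimulus; B-score of peak minus minimum fluorescence over baseline after thallium stimulus; more negative B-score means stronger Kir2.1 block with less thallium influx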
TRPC6 inhibitor – mouse TRPC6 channel inhibitors, primary screen, cell-based, HEK293, membrane potential dye. Short transient receptor potential channel 6 (Mus musculus), Q61143. ACh-evoked depolarization; active compounds read low. AID 2553, 2010. actives 1.1% (n = 310,000). B-score at 10 µM;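 active = B-score under library mean minus 3 SD, initial fluorescence not abnormally high, positive integrated signal ratio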;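 also: B-score derived from integrated fluorescence ratio over the kinetic read; more negative B-score means stronger inhibition of depolarization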
TRPC4 act – activators of mouse TRPC4 channel, primary screen, Fluo4 calcium, HEK293 TRPC4beta/mu-opioid cells | Short transient receptor potential channel 4 (Mus musculus), Q9QUQ5 | Fluo4 calcium fluorescence; active compounds read high | B-score at 10 µM | actives 0.49% (n = 310,000) | AID 2237, 2010;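 active = B-score above 5 SD of library B-scores, and initial fluorescence ratio not above library mean plus 5 SD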;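 also: positive B-score marks a calcium rise read as TRPC4 activation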
Target sequence (Q9QUQ5 whole entry, looked up): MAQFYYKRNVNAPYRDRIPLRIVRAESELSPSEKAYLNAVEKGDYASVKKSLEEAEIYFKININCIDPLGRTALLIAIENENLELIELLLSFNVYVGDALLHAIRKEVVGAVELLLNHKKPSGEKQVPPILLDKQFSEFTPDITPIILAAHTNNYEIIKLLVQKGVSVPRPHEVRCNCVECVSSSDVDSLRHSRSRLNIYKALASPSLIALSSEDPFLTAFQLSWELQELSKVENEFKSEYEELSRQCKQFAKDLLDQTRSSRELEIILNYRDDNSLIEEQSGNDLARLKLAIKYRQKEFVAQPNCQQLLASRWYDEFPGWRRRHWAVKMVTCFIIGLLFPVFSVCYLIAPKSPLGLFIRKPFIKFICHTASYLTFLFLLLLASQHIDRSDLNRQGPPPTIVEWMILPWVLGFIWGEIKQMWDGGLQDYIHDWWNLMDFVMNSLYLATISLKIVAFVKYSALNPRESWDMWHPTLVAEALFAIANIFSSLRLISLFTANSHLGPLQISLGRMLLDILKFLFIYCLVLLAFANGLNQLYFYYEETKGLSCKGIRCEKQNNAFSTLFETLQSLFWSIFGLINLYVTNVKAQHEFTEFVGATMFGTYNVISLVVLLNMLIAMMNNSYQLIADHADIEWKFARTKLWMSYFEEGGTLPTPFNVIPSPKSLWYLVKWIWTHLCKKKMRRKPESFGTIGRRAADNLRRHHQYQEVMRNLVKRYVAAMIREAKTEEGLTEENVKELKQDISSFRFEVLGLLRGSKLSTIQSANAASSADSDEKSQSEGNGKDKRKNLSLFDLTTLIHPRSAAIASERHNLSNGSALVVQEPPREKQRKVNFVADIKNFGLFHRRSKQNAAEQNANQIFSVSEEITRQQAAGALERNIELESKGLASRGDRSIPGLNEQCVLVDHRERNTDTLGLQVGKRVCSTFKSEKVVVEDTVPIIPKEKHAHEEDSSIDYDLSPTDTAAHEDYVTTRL
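System – HEK293 cells stably co-expressing mouse TRPC4beta and mu-opioid receptor · Signal – Fluo4 calcium-sensitive dye fluorescence, kinetic, 1 Hz baseline · Benchmarks – buffer (low) and maximal DAMGO (high) · Read-out – B score of integrated fluorescence ratio per well · Incubation – dye loading 45 min room temperature, 110 s kinetic read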
TRPC6 activator – mouse TRPC6 channel activators, primary screen, cell-based, HEK293, membrane potential dye | actives 0.13% (n = 310,000) | Short transient receptor potential channel 6 (Mus musculus), Q61143 | B-score at 10 µM | HEK293-TRPC6 membrane potential dye fluorescence; active compounds read high;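 active = B-score of the integrated fluorescence ratio above library mean plus 3 SD, and starting fluorescence ratio within library mean plus 5 SD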;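 also: higher score means more depolarization so channel activation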
TRPC4 PAM – positive allosteric modulators of TRPC4, primary screen, cell-based, mouse TRPC4beta, HEK293 mu-opioid, Fluo-4 calcium; Short transient receptor potential channel 4 (Mus musculus), Q9QUQ5; DAMGO EC20, Fluo-4 Ca2+ flux; active compounds read high; B-score at 10 µM; actives 0.42% (n = 310,000); AID 2227, 2009;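 active = B-score of calcium response area above 5 SD of library B-scores, with initial fluorescence ratio within 5 SD of library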;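 also: B-score of integrated fluorescence ratio over time as area under calcium response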
TRPC4 block – inhibitors of mouse TRPC4 channel, primary screen, Fluo4 calcium, HEK293 TRPC4beta/mu-opioid cells; Short transient receptor potential channel 4 (Mus musculus), Q9QUQ5; DAMGO-evoked Fluo4 calcium flux; active compounds read low; B-score at 10 µM; actives 0.39% (n = 300,000); AID 2247, 2010;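 active = B-score over 3 SD under the library average, no early fluorescence shift, positive overall ratio signal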
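Signal: kinetic Fluo4 fluorescence imaging of calcium influx. Material: stable TRPC4beta/mu-opioid receptor HEK293 cells. Probe or stimulus: DAMGO in two steps, submaximal then maximal.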
Active calls of the source: *. Compounds with a hit are over-represented: about 2.9% of the library has one in this group of screens.

How did O=C1CSC(c2ccccc2F)N1c1cc(Cl)ccc1O (stereo not given) do in these assays?
Kir21 inh: -6*; TRPC6 inhibitor: inactive; TRPC4 act: inactive; TRPC6 activator: inactive; TRPC4 PAM: inactive; TRPC4 block: inactive

Results for Cc1cc2ccc3ccccc3c2cc1CN(C)C ?
Kir21 inh: -13.5*; TRPC6 inhibitor: inactive; TRPC4 act: inactive; TRPC6 activator: inactive; TRPC4 PAM: inactive; TRPC4 block: inactive

What do the screens show for `NC(=O)Cn1c(=O)n(CCC(=O)Nc2ccc(F)cc2)c(=O)c2sccc21`?
Kir21 inh: -1.29; TRPC6 inhibitor: inactive; TRPC4 act: inactive; TRPC6 activator: inactive; TRPC4 PAM: inactive; TRPC4 block: inactive

How did Cc1cccc(OCCOCCN2CCNCC2)c1C do in these assays?
Kir21 inh: -0.61; TRPC6 inhibitor: inactive; TRPC4 act: 133*; TRPC6 activator: inactive; TRPC4 PAM: inactive; TRPC4 block: inactive

How did O=C(c1cccc(F)c1)N1CCN(S(=O)(=O)c2ccccc2)CC1 do in these assays?
Kir21 inh: 0.33; TRPC6 inhibitor: inactive; TRPC4 act: inactive; TRPC6 activator: inactive; TRPC4 PAM: inactive; TRPC4 block: inactive

What do the screens show for `CCCN1C(=O)/C(=C/c2ccc(OCC(=O)OCC)cc2)NC1=S`?
Kir21 inh: 0.91; TRPC6 inhibitor: inactive; TRPC4 act: inactive; TRPC6 activator: inactive; TRPC4 PAM: inactive; TRPC4 block: inactive

Results for O=C1CSC(c2ccccc2)N1CCc1ccccc1 (stereo not given) ?
Kir21 inh: -4.25*; TRPC6 inhibitor: inactive; TRPC4 act: inactive; TRPC6 activator: inactive; TRPC4 PAM: inactive; TRPC4 block: inactive

How did CC(C(=O)Nc1ccc(OCc2ccccc2)cc1)N1CCCC1 (stereo not given) do in these assays?
Kir21 inh: 1.49; TRPC6 inhibitor: inactive; TRPC4 act: inactive; TRPC6 activator: inactive; TRPC4 PAM: inactive; TRPC4 block: inactive

How did COCCN(C(=O)Cn1nnc2ccccc21)C(C(=O)NC1CCCC1)c1cc(OC)ccc1OC (stereo not given) do in these assays?
Kir21 inh: 0.87; TRPC6 inhibitor: inactive; TRPC4 act: inactive; TRPC6 activator: 24.5*; TRPC4 PAM: inactive; TRPC4 block: inactive

How did O=C(CCC(=O)OCC(=O)c1ccc(C(F)(F)F)cc1)OCC(=O)c1ccc(C(F)(F)F)cc1 do in these assays?
Kir21 inh: 0.7; TRPC6 inhibitor: inactive; TRPC4 act: inactive; TRPC6 activator: inactive; TRPC4 PAM: inactive; TRPC4 block: inactive

What do the screens show for `COC(=O)C1=C(C)N(Cc2ccccc2)C(=NCc2cccc(C(F)(F)F)c2)N[C@H]1c1cccc(F)c1`?
Kir21 inh: -5.58*; TRPC6 inhibitor: inactive; TRPC4 act: inactive; TRPC6 activator: inactive; TRPC4 PAM: inactive; TRPC4 block: inactive

How did CCN1CCN(C(=S)Nc2ccsc2C(=O)OC)CC1 do in these assays?
Kir21 inh: -0.78; TRPC6 inhibitor: inactive; TRPC4 act: 57*; TRPC6 activator: inactive; TRPC4 PAM: inactive; TRPC4 block: inactive

Results for COc1ccc(-c2ccc(NC(=O)c3ccc(Br)o3)cc2)nn1 ?
Kir21 inh: -0.29; TRPC6 inhibitor: inactive; TRPC4 act: inactive; TRPC6 activator: inactive; TRPC4 PAM: inactive; TRPC4 block: inactive

Results for O=C(CSc1nc(=O)n(CCCN2CCOCC2)c2c1CCC2)Nc1cccc(F)c1 ?
Kir21 inh: 0.74; TRPC6 inhibitor: inactive; TRPC4 act: inactive; TRPC6 activator: inactive; TRPC4 PAM: inactive; TRPC4 block: inactive

Results for CC1(C(=O)OCc2cc(=O)n3cc(Br)ccc3n2)CC1(Cl)Cl (stereo not given) ?
Kir21 inh: -0.06; TRPC6 inhibitor: inactive; TRPC4 act: inactive; TRPC6 activator: inactive; TRPC4 PAM: 15*; TRPC4 block: inactive

What do the screens show for `COc1cccc(C(=O)COC(=O)CCC(=O)c2ccccc2)c1`?
Kir21 inh: -0.44; TRPC6 inhibitor: inactive; TRPC4 act: inactive; TRPC6 activator: inactive; TRPC4 PAM: inactive; TRPC4 block: inactive

How did O=C(Nc1ccc(F)cc1)c1cccnn1 do in these assays?
Kir21 inh: 0.09; TRPC6 inhibitor: inactive; TRPC4 act: inactive; TRPC6 activator: inactive; TRPC4 PAM: inactive; TRPC4 block: inactive

Results for C/C(=N\NC(=O)Cc1csc(N2CCOCC2)n1)c1ccc(Cl)c(Cl)c1 ?
Kir21 inh: 0.16; TRPC6 inhibitor: inactive; TRPC4 act: inactive; TRPC6 activator: inactive; TRPC4 PAM: inactive; TRPC4 block: inactive

Results for Cc1cc(C=O)c(C)n1-c1ccc(NC2CCCC2)c([N+](=O)[O-])c1 ?
Kir21 inh: 0.74; TRPC6 inhibitor: inactive; TRPC4 act: inactive; TRPC6 activator: inactive; TRPC4 PAM: 13*; TRPC4 block: inactive

Results for CC(C)(C)C(=O)Nc1sc2c(c1C#N)CCN(Cc1ccccc1)C2 ?
Kir21 inh: 0.37; TRPC6 inhibitor: inactive; TRPC4 act: inactive; TRPC6 activator: 13.2*; TRPC4 PAM: inactive; TRPC4 block: inactive

How did O=C(COc1ccc(F)cc1)c1c(O)cc(O)cc1O do in these assays?
Kir21 inh: 1.04; TRPC6 inhibitor: inactive; TRPC4 act: inactive; TRPC6 activator: inactive; TRPC4 PAM: inactive; TRPC4 block: -6*

How did COc1ccc(CN2CCC(N(CCc3ccccc3)Cc3ccccc3)CC2)c(OC)c1 do in these assays?
Kir21 inh: -4.67*; TRPC6 inhibitor: inactive; TRPC4 act: 143*; TRPC6 activator: inactive; TRPC4 PAM: inactive; TRPC4 block: inactive

What do the screens show for `COCCn1c(SCc2ccc(OC)c(F)c2)nc2ccccc2c1=O`?
Kir21 inh: 0.01; TRPC6 inhibitor: inactive; TRPC4 act: inactive; TRPC6 activator: inactive; TRPC4 PAM: inactive; TRPC4 block: -7*

What do the screens show for `Fc1ccc(-n2cc(-c3ccccc3)c3c(N4CCOCC4)ncnc32)cc1`?
Kir21 inh: -0.57; TRPC6 inhibitor: inactive; TRPC4 act: inactive; TRPC6 activator: inactive; TRPC4 PAM: 15*; TRPC4 block: inactive

Results for Nc1nnc(CSCc2cccc(Br)c2)s1 ?
Kir21 inh: -2.4; TRPC6 inhibitor: inactive; TRPC4 act: inactive; TRPC6 activator: inactive; TRPC4 PAM: inactive; TRPC4 block: inactive
